From PubChem BioAssay
This is a sample that favours compounds with a hit; in the whole collection about 2.5% have one here.
SENP1 FRET inh: SENP1 (human) catalytic domain inhibition; Q9P0U3; recombinant SENP1 catalytic domain, CyPet-SUMO1-YPet FRET cleavage; inhibition, % at 10 µM; actives 0.21% (n = 360,000); AID 624204;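 active means inhibition at least 30% at 10 µM, raw YFP signal under a set limit, fluorescence ratio 0.5 to 1.5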;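 further: 0% = enzyme with DMSO and 100% = no enzyme wells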
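material = recombinant human SENP1 catalytic domain, His6-tagged | quantity = 20 pM enzyme | reagent = 25 nM SUMO1 FRET substrate | compound dosing = 10 µM single point, 0.5% DMSO | timing = 50 min enzyme reaction, room temperature, light-protected | detection = FRET, CFP and YFP emission | control set = no-enzyme low, enzyme-DMSO high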
SENP8 block-1: blocks human SENP8 cleavage of Nedd8 substrate; recombinant SENP8, Nedd8 substrate fluorescence; actives 0.64% (n = 360,000); inhibition, % at 20 µM; AID 602440; in the data active means inhibition mostly above about 40%, no sharp cut-off; inactive means mostly below about 27%
Target sequence (Q96LD8 whole entry, looked up): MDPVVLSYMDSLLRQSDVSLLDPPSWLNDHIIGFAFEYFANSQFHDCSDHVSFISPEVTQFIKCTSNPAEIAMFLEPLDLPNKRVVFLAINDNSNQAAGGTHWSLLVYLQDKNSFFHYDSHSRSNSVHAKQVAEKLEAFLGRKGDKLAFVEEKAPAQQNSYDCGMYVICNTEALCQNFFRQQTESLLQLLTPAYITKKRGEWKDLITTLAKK
SENP6 inh: SENP6 protease inhibition | Q9GZR1 | Recombinant SENP6 catalytic domain, aminoluciferin luminescence | inhibition, % at 10 µM | actives 1.8% (n = 330,000) | AID 2599;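 active means inhibition above about 50% at the single tested dose, limit read from the data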;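 further: plate controls were DMSO wells with enzyme for no effect and DMSO wells lacking enzyme for full effect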
Target sequence (Q9GZR1 628-1112 limits assumed): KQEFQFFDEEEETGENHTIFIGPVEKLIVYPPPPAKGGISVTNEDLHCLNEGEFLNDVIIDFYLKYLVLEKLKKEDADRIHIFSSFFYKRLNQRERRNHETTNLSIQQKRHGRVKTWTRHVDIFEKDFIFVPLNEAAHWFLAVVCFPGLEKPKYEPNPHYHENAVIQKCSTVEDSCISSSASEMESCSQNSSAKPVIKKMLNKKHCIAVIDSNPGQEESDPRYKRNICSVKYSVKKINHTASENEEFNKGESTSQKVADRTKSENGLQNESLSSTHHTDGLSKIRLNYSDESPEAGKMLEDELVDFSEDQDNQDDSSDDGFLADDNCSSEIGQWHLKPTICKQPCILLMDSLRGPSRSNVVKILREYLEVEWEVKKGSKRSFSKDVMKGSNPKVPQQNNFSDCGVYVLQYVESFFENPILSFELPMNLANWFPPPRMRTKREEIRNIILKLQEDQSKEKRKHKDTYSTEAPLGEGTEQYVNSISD
SENP7 block: SENP7 protease inhibition. Q9BQF6. recombinant SENP7, Z-RLRGG-aminoluciferin luminescence, 40 min. inhibition, % at 5 µM. actives 1.5% (n = 330,000);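 active means inhibition above about 50% at the single test dose, limit read from the data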;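 further: plate controls were DMSO with enzyme for no effect and no enzyme buffer wells for full effect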
SENP8 block-2: inhibitors of human SENP8 protease; Q96LD8; inhibition, % at 10 µM; AID 2540; actives 1.2% (n = 330,000); purified SENP8, Z-RLRGG-aminoluciferin cleavage, luminescence; in the data active means inhibition above about 50%
SENP8 confirm: confirmation of human SENP8 protease inhibitors. Recombinant SENP8, Z-RLRGG-aminoluciferin luminescence, 60 min. shares compounds with SENP7 block. actives 40% (n = 6,200). inhibition, % at 12.5 µM;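 active means mean inhibition across replicates above about 50%, limit read from the data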
SENP6 confirm: confirmation of human SENP6 protease inhibitors; shares compounds with SENP7 block; recombinant SENP6, Z-RLRGG-aminoluciferin luminescence; inhibition, % at 12.5 µM; actives 58% (n = 6,200)
SENP7 confirm: human SENP7 inhibition, confirmed. shares compounds with SENP7 block. recombinant SENP7, Z-RLRGG-aminoluciferin luminescence, 40 min. inhibition, % at 12.5 µM. actives 69% (n = 6,200)
Casp3 select: caspase-3 inhibition (SENP selectivity assay); actives 60% (n = 6,200); purified caspase-3, Z-DEVD-aminoluciferin luminescence, 60 min; shares compounds with SENP7 block; inhibition, % at 12.5 µM;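 active means mean inhibition above about 50%, limit read from the data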;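 further: plate controls were enzyme with DMSO for no effect and wells without caspase-3 for full effect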
Luc interf: counter-screen for SENP inhibitors: luminescence interference; shares compounds with SENP7 block; Pre-incubated SENP8/Z-RLRGG-aminoluciferin, luciferase luminescence interference; inhibition, % at 12.5 µM; actives 39% (n = 6,200); AID 488919;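 active means mean inhibition above about 50% when retested at one dose, limit read from the data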;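 further: plate controls were DMSO wells with completed reaction for no effect and substrate without enzyme for full effect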
* = called active by the depositor; i = inactive; · = no result shown.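 How the source made its calls, unless noted: active means mean inhibition above about 50% in the one-dose retest (limit read from the data); inactive means the rest.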

SMILES	SENP1 FRET inh	SENP8 block-1	SENP6 inh	SENP7 block	SENP8 block-2	SENP8 confirm	SENP6 confirm	SENP7 confirm	Casp3 select	Luc interf
Nc1nc(NCCO)nc(NC2CCCCC2)c1[N+](=O)[O-]	0.7	18.4	-35.9	-11.2	-13.0	·	·	·	·	·
Cc1ccccc1-c1nnc(-c2cccc3ccccc23)o1	1.0	i	·	·	·	·	·	·	·	·
NNc1nc(-c2ccccc2)nc2sc3c(c12)CCCC3	-2.7	-150.4	79.0*	79.8*	65.7*	-7.1	11.8	19.7	15.6	15.5
O=C(NCc1ccon1)C1CCC(=O)N(CCc2cccc(F)c2)C1 (centres undefined)	0.3	-3.5	-21.5	-5.4	-9.8	·	·	·	·	·
COc1cc(SC)ccc1C(=O)Nc1ccc(Br)cn1	0.9	3.8	90.2*	90.4*	82.3*	53.2*	75.7*	80.4*	77.4*	50.4*
N#Cc1cc([N+](=O)[O-])ccc1NC(=O)COC(=O)C1CCC(=O)N1 (centres undefined)	0.1	10.5	-3.7	5.0	13.0	·	·	·	·	·
COC(=O)c1sc(NC(=O)c2ccco2)nc1C	1.5	-27.9	39.3	28.0	21.9	·	·	·	·	·
COc1cccc(-c2ccccc2C2=CC(=O)CC(C)(C)C2=O)c1	0.0	13.7	·	·	·	·	·	·	·	·
Cc1ccc(F)c(Oc2cc(NN3CCCCC3)c([N+](=O)[O-])cc2[N+](=O)[O-])c1	3.1	31.6	5.9	4.6	-0.1	·	·	·	·	·
CC(OC(=O)/C=C/c1ccco1)C(=O)NC1CCCCC1C (centres undefined)	1.2	6.5	9.4	3.1	5.6	·	·	·	·	·
Oc1ccc(Cl)cc1N=Nc1ccccc1	-0.2	3.6	73.3*	67.4*	42.7	-6.4	27.3	80.4*	23.3	6.7
O=C(Nc1nc2ccc(F)cc2s1)c1cccs1	0.0	-95.2	91.4*	94.8*	91.9*	66.6*	96.0*	102.7*	93.2*	80.9*
O=C(Nc1ccc(C(=O)O)cc1)Nc1cccc2ccccc12	1.9	-73.8	57.5*	34.3	17.0	38.4	34.1	64.8*	62.3*	33.7
COc1ccc2c(c1)C1OCCC1C(c1ccco1)N2 (centres undefined)	-7.6	-460.1	-3.5	41.8	55.6*	64.5*	64.4*	91.2*	88.5*	74.9*
O=C(Nc1nc2ccsc2c(=O)s1)c1ccc(F)cc1	-32.6	-82.6	95.8*	99.5*	93.8*	37.4	93.1*	47.4	55.6*	17.9
CCCSc1cc(NCCOC(=O)CCC)c([N+](=O)[O-])c2nonc12	-34.8	19.9	12.1	8.6	-2.3	·	·	·	·	·
COc1cccc(-c2cc3nc(-c4ccccc4)cc(=O)n3[nH]2)c1	-6.0	-328.2	87.3*	51.5*	85.0*	-8.6	84.7*	78.9*	84.0*	16.0
Oc1c(N=Nc2ccccc2)sc2ccccc12	-16.3	1.3	97.8*	98.9*	94.5*	75.3*	98.2*	103.1*	96.4*	9.9
CCc1ccc2oc(-c3cccc(NC(=O)c4cccnc4)c3)nc2c1	0.1	12.3	61.2*	46.8	37.3	6.5	-4.0	-0.7	1.4	1.8
CS(=O)(=O)c1ccc2nc(NC(=O)c3ccco3)sc2c1	-0.9	-236.1	24.4	26.0	23.3	·	·	·	·	·
Cc1ccc(/C=N/c2sc3c(c2C#N)CCC3)s1	-16.3	6.4	78.0*	84.5*	23.4	13.8	13.2	16.2	14.6	12.9
COC(=O)c1cccc(-c2ccc(C(c3c(C)[nH][nH]c3=O)c3c(C)[nH][nH]c3=O)o2)c1	1.3	16.8	42.7	9.4	13.0	·	·	·	·	·
Cc1cccc2c1cnn2C(=O)Nc1cc(F)ccc1F	0.1	21.6	61.2*	4.6	42.7	29.8	37.4	7.0	43.2	11.7
CCC1NC(=O)c2ccccc2N1c1cccc(Cl)c1 (centres undefined)	1.8	-426.8	-12.4	1.4	-4.3	·	·	·	·	·
COCCn1c(N)c(C(=O)NCc2cccs2)c2nc3ccccc3nc21	-27.8	-280.4	84.2*	64.3*	87.2*	-7.8	3.2	-4.0	2.8	-4.2
SMILES	SENP1 FRET inh	SENP8 block-1	SENP6 inh	SENP7 block	SENP8 block-2	SENP8 confirm	SENP6 confirm	SENP7 confirm	Casp3 select	Luc interf
Fc1cccc(Cc2c(-c3ccco3)nc3ccc(Br)cn23)c1	10.6	15.4	·	·	·	·	·	·	·	·
O=C(Nc1ccccc1)c1ccc2c(c1)OCCO2	-1.4	28.8	93.1*	85.3*	77.4*	-23.1	77.1*	96.7*	91.9*	83.9*
O=C1C(Cl)=C(Nc2ccccc2)C(=O)c2ccccc21	3.7	-39.7	·	·	·	·	·	·	·	·
CC(=O)Nc1cccc(NC(=O)CSc2nnc(NC(=O)c3ccco3)s2)c1	-1.1	-28.9	-4.8	-6.4	-9.6	·	·	·	·	·
CC1CCN(CCCNC(=O)c2coc3nc4ccccc4nc23)CC1	-65.3	-421.5	85.7*	41.4	64.2*	75.7*	70.3*	86.3*	88.4*	74.2*
CCC(=O)c1ccc(OCc2ccc(C(=O)c3ccccc3)cc2)cc1	-0.4	16.3	3.4	8.3	3.0	·	·	·	·	·
O=c1n2c(c(O)n1C1CCCCC1)C(c1ccccc1)=Nc1ccccc1C2	5.0	28.6	·	·	·	·	·	·	·	·
N#Cc1cc2nc(O)c(O)nc2cc1[N+](=O)[O-]	-1.4	11.6	-2.6	5.9	9.8	·	·	·	·	·
Cc1cccc(/C=C\c2nc3ccccc3c(=O)[nH]2)c1	0.2	-80.1	88.8*	98.7*	79.8*	54.9*	49.2	54.4*	74.5*	10.2
CC(C)(C)CC(C)(C)SSc1n[nH]c(=S)s1	1.2	0.9	·	·	·	·	·	·	·	·
Cc1ccc(N2CCN(S(=O)(=O)c3c(C)noc3C)CC2C)cc1 (centres undefined)	-1.5	1.8	-10.4	8.6	-1.3	·	·	·	·	·
O=C(c1cccs1)c1ccc(-c2cccs2)s1	10.3	-376.1	95.0*	94.2*	94.1*	64.8*	95.9*	96.9*	85.8*	41.5
Cc1cccc(-c2cc3nc4c(c(NCc5ccco5)n3n2)CCCC4)c1	-4.9	-266.9	88.1*	44.5	80.5*	17.3	12.3	14.6	23.6	26.2
Cc1ccccc1Nc1cc2ccccc2c(=O)[nH]1	-16.9	1.4	90.6*	94.6*	97.1*	92.3*	98.4*	94.8*	96.4*	13.5
CC(C)c1ccc(/C=N/NC(=O)c2cccc(Cl)c2)cc1	1.1	-0.3	·	·	·	·	·	·	·	·
Cc1ccccc1C(OCC(O)CN1CCN(CCO)CC1)c1ccccc1 (centres undefined)	1.0	16.3	2.0	-0.7	-6.1	·	·	·	·	·
